# High-throughput results (PubChem BioAssay)
# In the library only some 2.4% were active in any assay of this set; here they are far more common.
# TCR-CD3 inh – inhibitors of human TCR-CD3 interaction, primary screen, biochemical, fluorescence, TAMRA-labeled TCR probe. T-cell receptor (TCR). inhibition, % at 9.4 µM. actives 0.37% (n = 360,000); in the data active = inhibition above about 19%;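 note: recombinant mutant TCR 2C K166C tagged with TAMRA read by polarization; 0% = receptor in buffer alone and 100% = receptor with positive control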
# Apaf1 inhib – inhibitors of human Apaf-1 apoptosome, primary screen, biochemical, DEVD-Rh110 fluorescence, uHTS. Apoptotic protease-activating factor 1 (Homo sapiens), O14727. reconstituted apoptosome caspase-3 activity. inhibition, % at 20 µM. actives 0.71% (n = 330,000). AID 489030, 2010; active = inhibition of at least 40% at 20 µM;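 note: plate controls were DMSO wells for no effect and DEVD-CHO caspase inhibitor wells for full effect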
#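 Assay system: Apoptosome proteins | Medium: pH 7.5 Hepes buffer with CHAPS, BSA, DTT | Also added: Cytochrome c and DEVD-Rh110 substrate | Times: 30 min plus 50 min, RT | Detection: Rhodamine 110 fluorescence at Ex 480/Em 540 nm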
# TDP2 inh – human TDP2 enzyme inhibitors, primary screen, biochemical, epi absorbance, recombinant enzyme; Tyrosyl-DNA phosphodiesterase 2 (Homo sapiens), O95551; T5PNP hydrolysis, p-nitrophenol absorbance 415 nm; inhibition, % at 12.8 µM; actives 0.34% (n = 370,000); AID 720702, 2013;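 active = inhibition above the mean of all tested compounds plus 3 SD, set per campaign, cut at about 25% in these data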;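 note: 0% = DMSO with enzyme and 100% = buffer with substrate but no TDP2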
#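 System: recombinant human TDP2 / Amount: 120 nM TDP2 per well / Also added: 5 mM T5PNP chromogenic substrate / Doses: 12.8 µM single point, 1% DMSO / Incubation: 2 h at 37 °C / Detection: p-Nitrophenol epi absorbance / Evaluation: % inhibition relative to enzyme-containing and enzyme-free wells / Repeats: singlicate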
# GSTO1 counter – inhibitors of recombinant GSTO1, primary screen, counter-screen for RBBP9 inhibitor project, biochemical, fluorescence polarization | inhibition, % at 5.96 µM | actives 1.1% (n = 300,000) | activity-based probe fluorescence polarization | Glutathione S-transferase omega-1 (Homo sapiens), P78417 | AID 1974, 2009;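 active = inhibition above the campaign mean inhibition plus 3 SD, cut at about 35% in these data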;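 note: 0% = GSTO1-1 with DMSO and 100% = wells lacking GSTO1-1 enzyme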
# SIAE primary – human SIAE inhibitors, primary screen, biochemical, fluorescence polarization, FP-Rh probe, 1536-well HTS; Sialate O-acetylesterase (Homo sapiens), Q9HAT2; SIAE FP-Rh probe binding; actives 0.69% (n = 370,000); AID 1053197, 2014; inhibition, % at 9.66 µM;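 active = inhibition above a cutoff: mean of compounds within the control limits plus 3 SD of those, cut at about 17% in these data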;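 note: 0% = plate median of compound wells and 100% = probe without SIAE protein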
# PAD4 inh – human PAD4 inhibitors, primary screen, biochemical, fluorescence polarization, 1536-well format | recombinant PAD4, RCA probe fluorescence polarization | Protein-arginine deiminase type-4 (Homo sapiens), Q9UM07 | inhibition, % at 6.36 µM | actives 0.41% (n = 330,000);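 active = percent inhibition above a cutoff equal to the mean of all tested compounds plus 3 SD, cut at about 15% in these data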;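 note: 0% = PAD4 with RCA probe and DMSO and 100% = probe without PAD4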
# Target sequence (Q9UM07 whole entry, looked up): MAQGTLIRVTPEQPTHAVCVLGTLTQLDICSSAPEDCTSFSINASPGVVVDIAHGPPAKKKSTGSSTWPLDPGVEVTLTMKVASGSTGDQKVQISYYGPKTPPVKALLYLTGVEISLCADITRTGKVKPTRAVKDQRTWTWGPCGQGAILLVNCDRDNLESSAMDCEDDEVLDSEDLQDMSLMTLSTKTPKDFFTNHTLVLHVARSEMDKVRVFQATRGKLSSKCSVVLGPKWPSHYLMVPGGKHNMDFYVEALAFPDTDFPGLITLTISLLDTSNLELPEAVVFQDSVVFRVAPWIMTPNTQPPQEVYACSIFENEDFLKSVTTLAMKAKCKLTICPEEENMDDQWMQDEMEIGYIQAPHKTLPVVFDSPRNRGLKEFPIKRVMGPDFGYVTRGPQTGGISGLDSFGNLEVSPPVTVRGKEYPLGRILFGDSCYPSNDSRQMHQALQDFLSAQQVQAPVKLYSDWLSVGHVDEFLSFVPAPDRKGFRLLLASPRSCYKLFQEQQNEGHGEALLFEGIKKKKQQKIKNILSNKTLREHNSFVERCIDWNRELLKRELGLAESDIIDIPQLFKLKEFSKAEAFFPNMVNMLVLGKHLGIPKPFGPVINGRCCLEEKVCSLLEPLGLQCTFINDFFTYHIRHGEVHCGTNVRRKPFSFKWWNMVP
# SIAE inh conf – human SIAE inhibitors, retest, confirmation, biochemical, fluorescence polarization, FP-Rh probe, triplicate; shares compounds with SIAE primary; inhibition, % at 9.66 µM; actives 13% (n = 2,300); SIAE FP-Rh activity-based probe;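 active = mean inhibition of the replicates above the hit cutoff set in the primary screen, cut at about 17% in these data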;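 note: 0% = SIAE with DMSO and probe and 100% = probe without SIAE; inhibitors lower polarization as more probe stays unbound to SIAE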
# * = called active by the depositor; . = not tested or not shown.
SMILES,TCR-CD3 inh,Apaf1 inhib,TDP2 inh,GSTO1 counter,SIAE primary,PAD4 inh,SIAE inh conf
COc1ccc(Cl)cc1NC(=S)N1CCN(C(=O)c2ccco2)CC1,2,0,-6,10,39*,1,-5
COc1ccc(C(=O)Nc2ccc3nc(C)c(C)nc3c2)cc1,-8,4,-4,-14,-11,-2,.
CC(Sc1nc(N2CCCCC2)c2c(c1C#N)CCCC2)C(=O)O (stereo not given),0,14,-5,0,22*,2,-1
CC1(C)CC(=O)C2=C(C1)OC(N)=C(C#N)C2c1cccs1 (stereo not given),-4,-4,4,0,1,-1,.
O=C1c2ccccc2-c2ccc(C(=O)N3CCOCC3)cc21,-5,-1,4,-12,4,-4,.
C[n+]1ccc2[nH]c3ccccc3c2c1,4,.,0,.,26*,.,-6
CCO/C=C/C(O)(CNC(=O)c1ccc(C(C)(C)C)cc1)C(F)(F)F (stereo not given),-5,5,-7,1,60*,1,-1
N#CC(=C1C=C(Br)C(=NO)C=C1Cl)c1cccc2ccccc12,0,.,-4,.,18*,.,13
CCc1nc(-c2ccccc2)c2ccccn12,7,-7,-6,6,-5,4,.
CCN(CC)CCNc1nc2c(c(=O)[nH]c(=O)n2C)n1CCCc1ccccc1,-3,-4,17,3,19*,3,3
N/C(Cc1cccc2ccccc12)=N\OC(=O)c1ccccc1F,15,16,10,.,41*,.,-8
O=C(CN1C2CCCC1CC(NC(=O)c1ccco1)C2)Nc1ccccc1 (stereo not given),-7,2,2,10,-2,2,.
CC(C)OC(=O)c1ccc(NC(=O)c2cccc(-n3cnnn3)c2)cc1,-14,18,8,.,-13,3,.
O=C(NCCc1c[nH]c2ccccc12)C(=O)c1c[nH]c2ccccc12,6,3,-2,-11,27*,-3,-5
CCN1CCCC1CNC(=O)C(=O)NC(C)C (stereo not given),1,-5,-1,10,-8,3,.
CCOc1cc(/C=N/Nc2nc3ccccc3[nH]2)cc(Br)c1OCC(=O)N(C)C,-3,2,-15,10,24*,5,21*
Cc1ccc(-c2cc(C(=O)Nc3ccncc3)c3ccccc3n2)cc1,6,24,12,-3,-3,-2,.
COc1ccccc1OCC(=O)N1CCCC(Nc2ccc(C)c(C)c2)C1 (stereo not given),-4,16,-8,5,-2,1,.
Cc1ccc(-c2nc(CS(=O)CC(=O)NC(C)CCc3ccccc3)c(C)o2)cc1 (stereo not given),3,27,-18,9,-1,4,.
CN(C(=O)[C@H]1O[C@@H](n2cnc3c(=O)[nH]c(N)nc32)[C@H](O)[C@@H]1O)C1CCCCC1,-3,.,7,.,41*,.,46*
COc1ccccc1-n1c(C)nc2cc(C(=O)O)ccc21,8,-7,2,0,17*,6,-2
C#CCOCCOCCOCCNc1nc(N2CCN(C(=O)CCCCCCCCCCNC(=O)Cn3cc(C[C@@H](C)O)nn3)CC2)nc(N2CCN(C(=O)CCCCCCCCCCNC(=O)[C@@H]([C@H](C)O)n3cc(C)nn3)CC2)n1,.,27,.,2,.,0,.
Cc1ccccc1CC(=O)N1CCN(C(=O)c2ccco2)CC1,-7,-12,4,-1,-8,0,.
O=C(Nc1cc2c3c(c1)CC(=O)N3CCC2)C1CC1,-6,7,0,12,20*,-1,-1
CCn1c2ccccc2c2cc(NC(=O)COC(=O)c3ccc(O)cc3)ccc21,6,13,15,-25,17*,3,-10
SMILES,TCR-CD3 inh,Apaf1 inhib,TDP2 inh,GSTO1 counter,SIAE primary,PAD4 inh,SIAE inh conf
COc1ccc(-c2[nH]c(-c3cc(OC)c4c(c3)OCO4)nc2-c2ccccc2)cc1,6,14,-3,-1,26*,9,-2
CCCn1c(CNC(=O)c2ccccc2)nc2ccccc21,2,-18,-1,-2,1,-2,.
CCOc1ccc(NC(=O)C/C(C)=N/NC(=O)c2cnccn2)cc1,7,-2,-15,.,20*,.,0
COC(=O)CCCNC(=O)CCc1nnc(-c2ccc(-c3ccccc3)cc2)o1,3,.,-7,1,18*,-3,0
N#C/C(=C/c1ccc(N2CCCCC2)o1)C(=O)Nc1ccc(Cl)cc1,-7,-13,-3,-3,0,-9,.
CCOC(=O)C(=C1Nc2ccccc2N1)n1c(-c2ccco2)nc2ccccc21,22*,.,1,.,18*,.,-2
COc1cc2c(cc1OC)C1c3ccc(OC)c(OC)c3OCC1(O)C2 (stereo not given),2,.,6,.,-2,.,.
COc1ccc(CCn2c(N)c(S(=O)(=O)c3cccs3)c3nc4ccccc4nc32)cc1OC,-2,0,-8,0,-4,-7,.
CC(=O)c1cccc(NC(=O)N2CCc3ccccc3C2)c1,4,0,4,2,1,-6,.
O=C(Nc1ccc(N2CCCC2)cc1)c1cccc(F)c1,-10,-5,-11,8,18*,-4,-1
O=C(Cc1ccccc1)NCCc1cnc[nH]1,3,-3,8,-2,-3,-4,.
COc1ccc2nc(C(c3ccc(C)cc3)n3c(-c4ccccc4Br)nc4ccccc43)[nH]c2c1 (stereo not given),3,.,-3,.,27*,.,-3
COc1ccccc1OCC(=O)Nc1ccc(NC(=O)COc2ccccc2OC)cc1,0,12,-14,-9,-2,-1,.
Cc1ccccc1C(=O)Nc1sc(C)c(C)c1C(=O)c1ccccc1,1,5,-1,-4,-5,-3,.
CN(C)c1ccc(NC(=O)c2cn(-c3ccccc3)nc2-c2cccs2)cc1,2,14,-5,-14,25*,-5,19*
COc1ccc(N(CC(=O)Nc2ccc(C(C)C)cc2)S(=O)(=O)c2c(C)noc2C)cc1,11,16,4,9,1,2,.
Cc1nn(C)c(C(=O)N/N=C/c2ccncc2)c1Cl,-2,-14,10,-3,7,-2,.
C=CC(=O)Nc1cccc(Oc2nc(Nc3ccc(N4CCN(C)CC4)cc3OC)ncc2Cl)c1,0,.,1,.,20*,.,16
CC1CCN(C(=O)Nc2ccc3nsnc3c2)CC1,-2,2,12,4,1,1,.
